Assay results from paper PMC10842363 (Clinical cancer research : an official journal of the …, 2023).
Like-named read-outs stand apart in the source and are kept apart here.

Key:
[1] = test system: HER2+ tumors, DCCs and metastases; assay: Sequential Abemaciclib then HC4 treatment in MMTV-HER2 mice; format: in vivo, mouse; conditions: for GADD34 expression in primary tumors / Ki67 staining in primary tumors: 50 mpk daily, 4 weeks
[2] = test system: MMTV-HER2 cells; assay: Established metastases after tail vein injection of MMTV-HER2 cells; format: in vivo, mouse; conditions: 50 mg/kg for 2 weeks, started 3 weeks after tail vein injection
[3] = test system: MMTV-HER2 tumors; assay: Primary tumor growth in MMTV-HER2 females; format: in vivo, mouse
[4] = Safety readouts in treated mice; format: in vivo
[5] = target: T1, PERK (Homo sapiens, UniProt Q9NZJ5); conditions: HEK293 cells stimulated with Tunicamycin
T1 sequence (Q9NZJ5 30-1116): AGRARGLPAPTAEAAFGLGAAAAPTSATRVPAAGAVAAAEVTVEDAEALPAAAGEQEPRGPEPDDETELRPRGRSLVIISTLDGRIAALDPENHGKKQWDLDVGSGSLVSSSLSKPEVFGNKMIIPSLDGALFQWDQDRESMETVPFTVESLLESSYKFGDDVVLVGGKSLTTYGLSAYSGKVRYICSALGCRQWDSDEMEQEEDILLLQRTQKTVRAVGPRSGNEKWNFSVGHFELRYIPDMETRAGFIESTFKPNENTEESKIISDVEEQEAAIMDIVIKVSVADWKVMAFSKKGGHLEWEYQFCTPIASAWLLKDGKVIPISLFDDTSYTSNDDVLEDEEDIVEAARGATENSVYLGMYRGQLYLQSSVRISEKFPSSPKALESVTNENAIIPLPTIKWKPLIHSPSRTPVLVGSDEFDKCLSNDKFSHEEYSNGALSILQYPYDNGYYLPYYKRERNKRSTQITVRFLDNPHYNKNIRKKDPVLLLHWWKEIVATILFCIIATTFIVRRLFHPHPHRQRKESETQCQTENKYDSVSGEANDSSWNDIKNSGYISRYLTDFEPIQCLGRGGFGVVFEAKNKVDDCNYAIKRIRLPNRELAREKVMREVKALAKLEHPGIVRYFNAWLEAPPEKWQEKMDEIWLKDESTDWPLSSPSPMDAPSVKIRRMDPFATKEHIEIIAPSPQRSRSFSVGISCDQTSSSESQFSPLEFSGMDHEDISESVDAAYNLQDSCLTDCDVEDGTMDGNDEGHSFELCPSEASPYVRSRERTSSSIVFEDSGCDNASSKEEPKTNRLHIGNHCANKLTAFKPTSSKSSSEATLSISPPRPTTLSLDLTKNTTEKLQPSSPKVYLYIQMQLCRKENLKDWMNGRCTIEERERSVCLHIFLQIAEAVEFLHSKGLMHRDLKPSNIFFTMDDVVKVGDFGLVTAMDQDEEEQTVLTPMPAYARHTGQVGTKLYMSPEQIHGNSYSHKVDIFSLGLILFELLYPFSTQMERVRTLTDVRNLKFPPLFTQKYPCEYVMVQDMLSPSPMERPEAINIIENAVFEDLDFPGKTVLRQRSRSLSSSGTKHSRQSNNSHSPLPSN

[6] = test system: ZR-75-1 cells; assay: 3D acini culture in Matrigel, ZR-75-1; format: cell-based; conditions: ZR-75-1, 2 μM, 10-day treatment
[7] = test system: EMT6 cells; assay: EMT6 syngeneic spontaneous lung metastasis model; format: in vivo, Balb/c mice; conditions: 10 mg/kg
[8] = test system: HER2-driven early lesions in the mammary gland
[9] = In vivo pharmacokinetic study, single dose; conditions: IP administration, CD1 female mice
[10] = test system: HER2; conditions: HC4-treated vs control animals
[11] = test system: T-HEp3 cells; assay: T-HEp3 HNSCC PDX i.v. injection, solitary lung DCCs in Balb/c nu/nu mice; format: in vivo, human; conditions: 50 mg/kg for 10 days, started 24 h after i.v. injection
[12] = target: PERK (Mus musculus, UniProt Q9Z2B5); conditions: 50 mpk IP daily, 2 weeks
PERK (Mus musculus, UniProt Q9Z2B5), sequence (Q9Z2B5 29-1114): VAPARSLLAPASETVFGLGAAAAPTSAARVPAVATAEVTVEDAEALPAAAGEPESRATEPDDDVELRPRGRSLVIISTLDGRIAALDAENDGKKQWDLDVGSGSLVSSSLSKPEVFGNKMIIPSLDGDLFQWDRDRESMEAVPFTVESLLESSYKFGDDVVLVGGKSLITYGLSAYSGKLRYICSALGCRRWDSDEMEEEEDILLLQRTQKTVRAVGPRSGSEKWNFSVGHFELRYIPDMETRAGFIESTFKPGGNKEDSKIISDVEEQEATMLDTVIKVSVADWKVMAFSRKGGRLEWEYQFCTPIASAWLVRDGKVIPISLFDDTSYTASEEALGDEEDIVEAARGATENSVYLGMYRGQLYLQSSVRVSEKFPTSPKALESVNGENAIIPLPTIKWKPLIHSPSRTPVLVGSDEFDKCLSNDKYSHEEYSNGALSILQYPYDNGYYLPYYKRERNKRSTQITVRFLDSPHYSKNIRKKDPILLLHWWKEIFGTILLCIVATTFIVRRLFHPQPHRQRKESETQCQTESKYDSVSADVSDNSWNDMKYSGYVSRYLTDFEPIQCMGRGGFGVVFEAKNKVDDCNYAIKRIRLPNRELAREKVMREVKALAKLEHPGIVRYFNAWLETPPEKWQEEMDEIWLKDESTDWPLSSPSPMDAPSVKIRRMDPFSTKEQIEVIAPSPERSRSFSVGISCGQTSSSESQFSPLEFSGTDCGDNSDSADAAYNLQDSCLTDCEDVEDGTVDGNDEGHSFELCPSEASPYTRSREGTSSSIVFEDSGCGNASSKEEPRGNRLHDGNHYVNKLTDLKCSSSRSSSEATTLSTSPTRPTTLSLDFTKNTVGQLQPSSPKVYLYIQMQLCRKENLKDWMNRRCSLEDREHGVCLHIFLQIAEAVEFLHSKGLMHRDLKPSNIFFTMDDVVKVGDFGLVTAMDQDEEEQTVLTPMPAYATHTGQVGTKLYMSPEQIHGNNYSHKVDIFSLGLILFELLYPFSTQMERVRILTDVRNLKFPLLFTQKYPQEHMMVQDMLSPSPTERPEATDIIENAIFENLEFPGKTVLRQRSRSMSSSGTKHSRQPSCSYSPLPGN

[13] = test system: HER2
[14] = Mammary gland morphology in non-tumor bearing healthy mice; format: in vivo; conditions: 2 weeks
[15] = test system: GADD34; conditions: MCF10A breast pre-malignant cells
[16] = test system: MCF10A-HER2 cells
[17] = Repeated dosing tolerability; format: in vivo; conditions: repeated dosing from 30 to 100 mg/kg
[18] = test system: SKBR3 cells; assay: 3D acini culture in Matrigel, SKBR3; format: cell-based; conditions: SKBR3, 2 μM, 10-day treatment
[19] = test system: Fv2E-ΔNPERK fusion construct-expressing cell line; conditions: PERK dimerization induced with AP20187
[20] = test system: HER2+ DCCs and metastases
[21] = 28-day oral dosing study in mice; format: in vivo; conditions: oral dosing for 28 days, exposures similar to 50 mpk IP; data not shown
[22] = test system: GADD34; conditions: E0771 luminal B breast cancer cells
[23] = test system: HER2; remark: listed apart in the source
[24] = test system: MCF10A-HER2 cells; conditions: MCF10A-HER2 cells treated with HC4
[25] = test system: kinases; assay: KINOMEscan kinase selectivity assay; format: binding
Summary of the method: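 Competition binding: kinases were T7 phage-tagged (grown in BL21-derived E. coli) or HEK-293-expressed with DNA tags. Incubated with biotinylated-ligand streptavidin beads and test compound (40x DMSO stocks) in SeaBlock/PBS/Tween/DTT buffer, 1 h RT. Eluted with 0.5 μM non-biotinylated ligand (30 min); kinase quantified by qPCR. Selectivity score S = hits/assays at a %Ctrl threshold, mutants excluded.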

[26] = target: T1, PERK; conditions: MCF10A cells overexpressing HER2
[27] = test system: D-HEp3 cells; assay: Chick chorioallantoic membrane; format: in vivo, human; conditions: 20 μM, 6-day treatment, CAM
[28] = MCF10A-HER2, 2 μM, +/- EGF 100 ng/ml
[29] = MCF10A-HER2, in presence of Thapsigargin 4 nM

CCN1CCN(Cc2ccc(Nc3ncc(F)c(-c4cc(F)c5nc(C)n(C(C)C)c5c4)n3)nc2)CC1 [Abema, Abemaciclib]
GADD34 expression in primary tumors [1]: increases | Ki67 staining in primary tumors [1]: reduces | Ki67+ solitary DCCs ([1]; lung sections): almost absent

Cc1cc(NC(=O)[C@H](O)c2cc(F)cc(F)c2)ccc1-c1cnc(N)c(C(=O)NC(C)C)c1 [HC4]
frequency of already established micro-metastases [2]: not affecting | macro-metastatic lesion incidence and total metastatic burden [2]: strongly reduce | tumors showing regression ([3]; 2-week window treatment): Four | DNA fragmentation (TUNEL staining) in tumor sections ([3]; 50 mpk daily, two weeks): significant increase | median final tumor volume ([3]; 50 mpk daily, two weeks): significant decrease | tumor growth ([3]; overt tumors, 50 mpk daily, two weeks): reduced growth rate | levels of proliferation (phospho-histone H3 IHC) in tumors ([3]; vehicle- vs HC4-treated tumors): not different | bone marrow cell homeostasis and peripheral blood white cells (total cell counts) ([4]; MMTV-HER2 females, 50 mpk IP daily, two weeks): did not have a significant effect | glucose levels, bone marrow or peripheral blood cell counts, drinking and feeding behavior ([4]; non-tumor or cancer bearing mice, doses used): did not significantly affect | P-PERK (P-T980) levels [5]: effectively decreased | levels of apoptosis (cleaved caspase-3) [6]: significantly increased | primary tumor growth ([7]; 17 days, not shown): without affecting | metastatic incidence and multiplicity of lesions per lung/animal ([7]; started 9 days after implanting, 17 days of treatment): strongly inhibited | mammary glandular architecture (ductal branching) ([8]; 24-week-old MMTV-HER2 females, 50 mpk, 2 weeks): less dense branching | cytokeratin 8/18 expression in the luminal layer ([8]; 50 mpk, 2 weeks): increased expression | number of occluded hyperplasias and DCIS-like lesions relative to vehicle ([8]; 50 mpk, 2 weeks): less than half | hollow lumen mammary gland ducts, share of structures ([8]; around 20 % in control females): more than 60% | bioavailability [9]: demonstrated bioavailability | P-HER2 levels in tumors (area and intensity score) [10]: significantly lower | reduction in the number of solitary HEp3 DCCs in the lung [11]: ~ 3 fold | P-PERK inhibition in pancreatic tissue, especially pancreatic islets ([12]; IHC): only partial inhibition | P-PERK and P-eIF2α levels by IHC ([12]; mammary gland ducts and pancreatic tissue): significant decrease | decrease in P-PERK levels by western blot ([12]; tumor lysates): around 50% | endocytosed phospho- and total HER2 ([13]; MCF10A-HER2, reversible surface biotinylation): clearly increased | abundance of P-HER2 and total HER2 in the cell surface ([13]; MCF10A-HER2, not shown): did not significantly alter | GADD34 expression in primary tumors [1]: completely erased | Ki67 staining in primary tumors [1]: does not dramatically affect | normal branching and morphology of the mammary gland ductal tree [14]: did not affect | thapsigargin induced GADD34 expression [15]: completely eliminated | levels of proliferation (phospho-histone H3) ([16]; 3D acini cultures, 2 μM, cell line not given): did not detect a significant change | levels of apoptosis (cleaved caspase-3) ([16]; MCF10A-HER2, 2 μM, 10-day treatment): significantly increased | body weight [17]: no significant changes | tolerability [17]: well tolerated | levels of apoptosis (cleaved caspase-3) [18]: significantly increased | rescue of pro-apoptotic function of strong PERK activation [19]: fully rescued | area of macro-metastases ([20]; 50 mpk IP daily, two weeks): not accompanied by a significant effect | number and incidence of lung macro-metastases (>100 cells) ([20]; 50 mpk IP daily, two weeks): reduced | number of DCCs in bone marrow ([20]; 50 mpk IP daily, two weeks): significantly decreased | number of P-Rb positive solitary DCCs in lung ([20]; 50 mpk IP daily, two weeks): not affecting | number of lung micro-metastases (2-100 cells) ([20]; 50 mpk IP daily, two weeks): significant decrease | number of non-proliferating (P-Rb negative) single DCCs in lung ([20]; 50 mpk IP daily, two weeks): significantly reduced | HER2+ circulating tumor cells in blood ([20]; vehicle vs HC4-treated animals): no significant differences | effects on the pancreas or clinical chemistry (insulin and glucose levels) [21]: no deleterious effects | thapsigargin induced GADD34 expression [22]: completely eliminated | P-AKT, P-S6 and P-ERK1/2 levels [23, 28]: downregulation | basal and EGF-induced levels of P-EGFR and P-HER2 [23, 28]: decreased | levels of P-HER2 and P-AKT [23, 29]: decrease | molecular weight of phosphorylated HER2 protein [23, 29]: lower molecular weight | total HER2 levels or heterodimerization with EGFR ([23]; surface biotinylation and co-immunoprecipitation, data not shown): No obvious effect | sensitivity to low dose thapsigargin treatment [24]: sensitive | specificity for EIF2AK3 (PERK) over EIF2AK1 (HRI), EIF2AK2 (PKR), EIF2AK4 (GCN2) or HER2 ([25]; Supplementary Table S3): high specificity | KINOMEscan kinase profiling selectivity ([25]; compared to other PERK inhibitors, specifically GSK2656157, even at 10 μM): exceedingly high selectivity | P-PERK (P-T980) levels [26]: effectively decreased | dormant D-HEp3 cells in vivo [27]: eradication | increase in cleaved caspase-3 positive D-HEp3 cells in the nodules [27]: 5 fold
